# Source: PubChem BioAssay
# An excerpt weighted towards active compounds, which were near 3.2% of everything screened.
# OX1R antag-1 – antagonists of human orexin 1 receptor; O43613; CHO/OX1R cells, Fluo-8 calcium fluorescence, orexin A; inhibition, % at 5 µM; 330,000 compounds, 0.43% hits;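 active = inhibition above its plate's threshold, mean inhibition of all tested compounds on the plate plus 3 SD, cut at about 37% in these data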;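 note: 0% = orexin A challenge wells and 100% = SB-334867-A antagonist wells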
# Target sequence (O43613 whole entry, looked up): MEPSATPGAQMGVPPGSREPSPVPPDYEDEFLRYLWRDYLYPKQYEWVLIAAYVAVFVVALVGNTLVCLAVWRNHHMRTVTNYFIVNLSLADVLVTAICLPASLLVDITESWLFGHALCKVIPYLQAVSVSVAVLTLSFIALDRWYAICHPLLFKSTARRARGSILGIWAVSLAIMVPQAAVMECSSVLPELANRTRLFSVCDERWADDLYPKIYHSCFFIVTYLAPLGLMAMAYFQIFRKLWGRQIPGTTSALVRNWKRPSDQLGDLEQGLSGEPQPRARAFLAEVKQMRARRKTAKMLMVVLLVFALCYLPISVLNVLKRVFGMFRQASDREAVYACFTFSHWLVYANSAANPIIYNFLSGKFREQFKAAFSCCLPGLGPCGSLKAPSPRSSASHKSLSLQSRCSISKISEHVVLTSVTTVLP
# TRPML3 agonist – human mucolipin-3 channel agonism; Q8TDD5; HEK293 TRPML3-YFP, Fluo-8 calcium fluorescence; 100% = the carbachol control signal; activation, % at 3 µM; 220,000 compounds, 0.29% hits; AID 1448;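 active = activation above its plate's cutoff, the mean activation of the plate's test wells plus 3 SD, cut at about 12% in these data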;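 note: 0% = DMSO only wells and 100% = carbachol wells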
#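 Test system: TRPML3-YFP stable HEK293 cells. Doses: single point at 3 µM. Incubation: dye loading 1 h 37 °C then 30 min ambient, 125 s read. Signal: Fluo-8 calcium dye fluorescence, ex 470-495, em 515-575 nm. Measure: percent activation from peak-to-basal fluorescence ratio, scaled between DMSO and carbachol.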
# OX1R antag-2 – OX1R (human) antagonism | OX1R-expressing cells, FRET antagonist read-out | inhibition, % at 6.6 µM | 330,000 compounds, 1.8% hits | AID 485270; in the data active = inhibition mostly above about 38%, no sharp cut-off; inactive = mostly below about 40%;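 note: 0% = agonist challenge alone and 100% = reference antagonist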
# GPR7 antagonist – blocks human GPR7 receptor signaling | GPR7-expressing cells, fluorescence antagonist assay | inhibition, % at 4.4 µM | 290,000 compounds, 1.1% hits | AID 1861; in the data active = inhibition above about 16%, passing the limit was not always enough;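 note: cells stimulated with the agonist NPW; 0% = agonist with vehicle and 100% = vehicle without agonist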
# Target sequence (P48145 whole entry, looked up): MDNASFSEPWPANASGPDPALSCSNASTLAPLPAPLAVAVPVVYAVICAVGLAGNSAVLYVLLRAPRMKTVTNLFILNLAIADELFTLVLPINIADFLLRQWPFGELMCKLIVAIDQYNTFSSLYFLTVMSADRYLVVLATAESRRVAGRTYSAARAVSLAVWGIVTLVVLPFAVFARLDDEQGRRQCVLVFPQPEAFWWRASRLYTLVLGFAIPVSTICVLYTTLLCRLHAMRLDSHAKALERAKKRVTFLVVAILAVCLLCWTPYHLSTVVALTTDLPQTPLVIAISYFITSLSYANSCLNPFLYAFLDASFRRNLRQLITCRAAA
# zfTRPN1 agonist – zebrafish TRPN1 (NompC) channel agonism. HEK293 zebrafish TRPN1-YFP, Fluo-8 calcium fluorescence; 100% = response to 87 µM carbachol. activation, % at 3 µM. 220,000 compounds, 0.18% hits. AID 1424;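 active = activation above its plate's cutoff, the mean activation of test wells on that plate plus 3 SD, cut at about 19% in these data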;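 note: 0% = DMSO alone and 100% = 87 µM carbachol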
#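 Assay system: Zebrafish TRPN1-YFP in HEK293 cells | Incubation: Dye loading 1 h at 37 °C, then 30 min room temperature | Measured by: Kinetic Fluo-8 fluorescence, ex 470-495, em 515-575 nm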
# CHO parental Ca – signal in parental CHO cells, OX1R antagonist counter-screen | inhibition, % at 5.6 µM | parental CHO-K1, ATP-induced calcium, Fluo-8 fluorescence | 330,000 compounds, 0.63% hits | AID 463079;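 active = inhibition above that plate's mean sample inhibition plus 3 SD, cut at about 26% in these data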;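 note: 0% = ATP-challenged DMSO wells and 100% = DMSO wells without ATP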
#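 Test system: untransfected parental CHO cell line; also added: ATP stimulus; dosing: 5.6 µM, single dose; signal: calcium-sensitive Fluo-8 fluorescence; measure: percent inhibition of ATP-evoked calcium rise, normalized to controls; benchmarks: low control ATP plus DMSO, high control DMSO only; replication: one well per compound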
# GPR7 antag cf – human GPR7 antagonism, confirmation assay; inhibition, % at 4.4 µM; AID 1952; GPR7-expressing cells, calcium fluorescence antagonist mode; 2,400 compounds, 52% hits; shares compounds with GPR7 antagonist; in the data active = inhibition above about 24%;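 note: stimulated with the GPR7 agonist NPW; 0% = agonist plus vehicle and 100% = vehicle alone without agonist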
# MCHR1 antag – antagonizes human MCHR1, a GPR7 antagonist counter-screen; shares compounds with GPR7 antagonist; MCHR1-expressing cells, fluorescence antagonist assay; inhibition, % at 4.4 µM; 2,400 compounds, 62% hits; AID 2148; in the data active = inhibition above about 22%;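 note: 0% = vehicle with agonist and 100% = vehicle without agonist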
# OX1R Ca confirm – OX1R (human) antagonism, confirmed; CHO/OX1R cells, orexin A calcium Fluo-8 fluorescence; inhibition, % at 5 µM; 1,100 compounds, 38% hits; shares compounds with OX1R antag-1; in the data active = inhibition above about 29%;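 note: 0% = agonist challenge alone and 100% = reference antagonist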
# CHO Ca triplic – counter-screen: parental CHO calcium response change, triplicate; shares compounds with OX1R antag-1; 1,100 compounds, 9.3% hits; inhibition, % at 5.6 µM; parental CHO-K1, ATP-induced calcium, Fluo-8 fluorescence;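 active = inhibition above a per-plate limit, the mean inhibition of that plate's test compounds plus 3 SD, cut at about 25% in these data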;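 note: 0% = ATP challenge with DMSO and 100% = DMSO without ATP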
# OX1R HTRF conf – confirmation of human orexin 1 receptor antagonists, HTRF format; shares compounds with OX1R antag-2; OX1R-expressing cells, HTRF antagonist assay; inhibition, % at 6.6 µM; 1,800 compounds, 49% hits; AID 492964; in the data active = inhibition above about 55%;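 note: CHO cells expressing OX1R stimulated with orexin A at about EC80; 0% = agonist challenge alone and 100% = reference antagonist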
# CHO-K1 HTRF – counter-screen for OX1R antagonists: effect in parental CHO-K1 cells | shares compounds with OX1R antag-2 | 1,800 compounds, 48% hits | inhibition, % at 6.6 µM | HTRF counterscreen; in the data active = inhibition above about 17%;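 note: 0% = agonist challenge with vehicle and 100% = vehicle alone without agonist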
# * marks the source's active call; other numbers are inactive results; · = no result given.
SMILES,OX1R antag-1,TRPML3 agonist,OX1R antag-2,GPR7 antagonist,zfTRPN1 agonist,CHO parental Ca,OX1R HTRF conf,CHO-K1 HTRF,others
CCOC(=O)Cn1cc([N+](=O)[O-])nc1[N+](=O)[O-],-14,1,92*,-5,-4,0,42,53*,
O=[N+]([O-])c1ccc(N2CCNCC2)c2ncccc12,·,-1,·,3,0,·,·,·,
C[N+]1(C)C2CC(OC(=O)C(CO)c3ccccc3)CC1C1OC12 (centres undefined),-19,·,18,·,·,6,·,·,
COC(=O)C1=C(c2ccc(F)cc2OCc2ccccc2)C[C@@H]2CC[C@H]1N2C(=O)NCCOc1ccccc1Cl,56*,·,31,·,·,-23,·,·,OX1R Ca confirm=19;CHO Ca triplic=-18
O=c1[nH]c(=O)n(-c2ccccc2)c(O)c1/C=C/C=Nc1ccccc1,6,3,16,-10,5,0,·,·,
CN1CCC(OC(=O)C2c3ccccc3Oc3ccccc32)CC1,-15,1,10,1,-1,-9,·,·,
CC(C)CCn1c(N)c(C(=O)OCC2CCCO2)c2nc3ccccc3nc21 (centres undefined),6,0,53,6,-1,4,·,·,
CC1CCCN(c2ccc(C(=O)N3CCC4(CC3)OCCO4)cc2[N+](=O)[O-])C1 (centres undefined),-15,0,11,-1,-1,2,·,·,
Fc1ccccc1CCNCc1cccc(Cl)c1Cl,-12,0,15,-12,-2,-23,·,·,
C[n+]1ccc(-c2cc[n+](C)cc2)cc1,-6,·,35,·,·,-5,·,·,
Cc1c(NC(NC(=O)CF)C(Cl)(Cl)Cl)c(=O)n(-c2ccccc2)n1C (centres undefined),-17,-1,14,-16,1,6,·,·,
CCC(=NCC1CCCO1)c1c(O)n(-c2ccc(OC)cc2)c(=O)[nH]c1=O (centres undefined),-14,0,7,-13,1,-5,·,·,
C/C(=N\NC(=S)Nc1ccccc1)c1c(O)n(C)c(=O)n(C)c1=O,-13,0,5,-14,1,-8,·,·,
Cc1ccc(C)c(NP(=O)(Oc2ccccc2)Oc2ccccc2)c1,81*,·,42*,5,·,14,58*,13,OX1R Ca confirm=12;CHO Ca triplic=-14
CCCCn1c(N)c(C(=O)OCC2CCCO2)c2nc3ccccc3nc21 (centres undefined),78*,-1,100*,19,-1,-23,34,14,OX1R Ca confirm=-3;CHO Ca triplic=-5
CC(C)c1ccc(N=Nc2c(O)[nH]c(=O)[nH]c2=O)cc1,-7,1,20,-4,0,-1,·,·,
COc1ccc(-n2c(O)c(/C=C/C=Nc3ccccc3)c(=O)[nH]c2=O)cc1,45*,27*,34,5,43*,19,·,·,OX1R Ca confirm=25;CHO Ca triplic=32*
CN(C)P1(N(C)C)=Nc2c(c(N)nn2C)C(c2ccccc2)=N1,89*,1,18,-8,0,-10,·,·,OX1R Ca confirm=3;CHO Ca triplic=2
CC(=O)N1CN2CN(C(C)=O)CC(C(=O)c3ccccc3)(C2)C1,-16,0,13,-1,1,5,·,·,
O=[N+]([O-])c1ccc(NC2CCCC2)c2ccncc12,-2,·,31,19,·,22,·,·,
O=[N+]([O-])c1ccc(N2CCCC2)c2ccncc12,-16,0,87*,-3,1,-3,44,69*,
CCCCCCC[n+]1ccc(-c2cc[n+](CCCCCCC)cc2)cc1,-10,0,140*,0,0,-10,60*,91*,
CN1CCN(c2ccc([N+](=O)[O-])c3cccnc23)CC1,-21,0,128*,12,0,-16,43,64*,
CCC1(CC)C(=O)NC(=NCCc2c[nH]c3ccccc23)NC1=O,-7,-1,2,28*,0,4,·,·,GPR7 antag cf=-3;MCHR1 antag=7
O=C1C(Cl)=CC(=Nc2ccc(O)cc2)C=C1Cl,3,·,5,·,·,-2,·,·,
SMILES,OX1R antag-1,TRPML3 agonist,OX1R antag-2,GPR7 antagonist,zfTRPN1 agonist,CHO parental Ca,OX1R HTRF conf,CHO-K1 HTRF,others
C[n+]1ccc(-c2ccccc2)c2ccccc21,4,·,96*,·,·,-1,76*,84*,
Cc1cnc(-n2c(=S)[nH]c3ccccc3c2=O)s1,-8,·,-4,·,·,-15,·,·,
CCn1c(C(=O)N2CCC(C(=O)N3CCC4(CC3)OCCO4)CC2)cc2sccc21,-17,0,8,1,0,-13,·,·,
Cc1nn(C)c(C)c1P(=S)(c1c(C)nn(C)c1C)N(C)C,-10,0,4,26*,0,-2,·,·,GPR7 antag cf=-11;MCHR1 antag=-3
Cc1ccc(N=Nc2c(O)[nH]c(=O)[nH]c2=O)c([N+](=O)[O-])c1,-8,1,124*,-2,1,-3,38,56*,
Nc1cc(Cl)c2nonc2c1[N+](=O)[O-],31,1,113*,5,0,25,85*,85*,
O=c1[nH]c(O)c(N=Nc2ccc([N+](=O)[O-])cc2)c(=O)[nH]1,-25,0,89*,-3,0,2,62*,99*,
Cc1nn(Cc2ccccc2Cl)c(C)c1C(=O)OCC(=O)NC1CCCC(C)C1C (centres undefined),-22,0,-3,-8,1,-7,·,·,
CNC(C)Cc1ccccc1Sc1ccc(O)cc1 (centres undefined),0,0,6,30*,1,-6,·,·,GPR7 antag cf=30*;MCHR1 antag=30*
O=c1[nH]c(O)c(C=Nc2ccccc2[N+](=O)[O-])c(=O)[nH]1,-17,0,18,-4,1,-7,·,·,
CC(=O)N1CN2CN(C(C)=O)CC(C(=O)c3ccc([N+](=O)[O-])cc3)(C2)C1,-8,1,93*,-6,0,-3,58*,52*,
CCOC(=O)C1CCCN(c2ccc([N+](=O)[O-])c3nonc23)C1 (centres undefined),·,113*,·,45*,291*,·,·,·,GPR7 antag cf=42*;MCHR1 antag=68*
OC(CN1CCC(c2c[nH]c3ccccc23)CC1)C(F)(F)F (centres undefined),-6,·,6,-12,·,2,·,·,
